Converted amounts (≈) assume the structure as drawn.
Legend:
[1] = tested on: Mycobacterium tuberculosis; test: Antimycobacterial activity against rifampin and isoniazid-susceptible Mycobacterium tuberculosis H37Rv ATCC 27294 after 5 days by Alamar blue assay; format: functional; conditions: 120 h
Outline: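 Microplate Alamar Blue assay in Middlebrook 7H9 broth; compounds serially diluted on the plate, final concentrations […]. Plates sealed and incubated 37 °C for 5 days, then 1:1 Alamar Blue reagent/10% Tween 80 added and incubated a further 24 h. Blue scored as no growth, pink as growth; MIC is the lowest concentration preventing the blue-to-pink change.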

[2] = Cytotoxicity against mouse macrophages assessed as cell viability at 100 ug/mL after 18 hrs by MTT assay; format: cell-based, Macrophage; conditions: read-out: Activity
Outline: (§1)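 Murine macrophages plated at 2.5 × 10⁶ cells/mL and held 1 h at 37 °C under 5% CO₂. Nonadherent cells were then flushed off with RPMI 1640. Adherent cells were exposed in triplicate to compound at 0.1, 1.0, 10.0 or 100, medium alone (live control) or 3% tween 20 (dead control). After 18 h MTT was added for 4 h. Formazan was dissolved in DMSO and A540 read.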

[3] = Cytotoxicity against mouse macrophages assessed as cell viability at 0.1 ug/mL after 18 hrs by MTT assay; format: cell-based, Macrophage; conditions: read-out: Activity; outline: as §1
[4] = Cytotoxicity against mouse macrophages assessed as cell viability at 1 ug/mL after 18 hrs by MTT assay; format: cell-based, Macrophage; conditions: read-out: Activity; outline: as §1
[5] = Cytotoxicity against mouse macrophages assessed as cell viability at 10 ug/mL after 18 hrs by MTT assay; format: cell-based, Macrophage; conditions: read-out: Activity; outline: as §1

| SMILES | MIC [1] [µg/mL] | viability at 18 h, 100 ug/mL [2] [%] | viability at 18 h, 0.1 ug/mL [3] [%] | viability at 18 h, 1 ug/mL [4] [%] | viability at 18 h, 10 ug/mL [5] [%] |
| --- | --- | --- | --- | --- | --- |
| O=C(N/N=C/c1ccccc1[N+](=O)[O-])c1ccncc1 | 5 (≈ 18.5 µM) |  |  |  |  |
| CO[C@H]1/C=C/O[C@@]2(C)Oc3c(C)c(O)c4c(O)c(c(/C=N/N5CCN(C)CC5)c(O)c4c3C2=O)NC(=O)/C(C)=C\C=C\[C@H](C)[C@H](O)[C@@H](C)[C@@H](O)[C@@H](C)[C@H](OC(C)=O)[C@@H]1C [RIFAMPIN] | 1 (≈ 1.22 µM) |  |  |  |  |
| O=C(N/N=C/c1ccc(Br)cc1)c1ccncc1 | 5 (≈ 16.4 µM) |  |  |  |  |
| O=C(N/N=C/c1ccccc1)c1ccncc1 [N'-BENZYLIDENE ISONICOTINOHYDRAZIDE] | 3.12 (≈ 13.9 µM) |  |  |  |  |
| CCOc1cccc(/C=N/NC(=O)c2ccncc2)c1 | 1.25 (≈ 4.64 µM) |  |  |  |  |
| O=C(N/N=C/c1ccccc1Br)c1ccncc1 | 5 (≈ 16.4 µM) |  |  |  |  |
| N#Cc1ccc(/C=N/NC(=O)c2ccncc2)cc1 | 5 (≈ 20 µM) |  |  |  |  |
| O=C(N/N=C/c1ccc(F)cc1)c1ccncc1 | 0.31 (≈ 1.27 µM) | 96 | 100 | 100 | 97 |
| O=C(N/N=C/c1ccc(Cl)cc1)c1ccncc1 | 0.31 (≈ 1.19 µM) | 96 | 100 | 97 | 97 |
| NNC(=O)c1ccncc1 [ISONIAZID] | 0.2 (≈ 1.46 µM) |  |  |  |  |
| N#Cc1cccc(/C=N/NC(=O)c2ccncc2)c1 | 1.25 (≈ 4.99 µM) |  |  |  |  |
| O=C(N/N=C/c1ccccc1Cl)c1ccncc1 | 1.25 (≈ 4.81 µM) |  |  |  |  |
| N#Cc1ccccc1/C=N/NC(=O)c1ccncc1 | 0.62 (≈ 2.48 µM) | 95 | 100 | 100 | 100 |
| COc1cccc(/C=N/NC(=O)c2ccncc2)c1 | 5 (≈ 19.6 µM) |  |  |  |  |
| O=C(N/N=C/c1cccc(Br)c1)c1ccncc1 | 2.5 (≈ 8.22 µM) |  |  |  |  |
| O=C(N/N=C/c1cccc(Cl)c1)c1ccncc1 [N'-(3-CHLOROBENZYLIDENE)ISONICOTINOHYDRAZIDE] | 0.31 (≈ 1.19 µM) | 100 | 100 | 100 | 100 |
| COc1ccc(/C=N/NC(=O)c2ccncc2)cc1 | 5 (≈ 19.6 µM) |  |  |  |  |
| O=C(N/N=C/c1cccc(F)c1)c1ccncc1 | 3.12 (≈ 12.8 µM) |  |  |  |  |
| O=C(N/N=C/c1ccccc1F)c1ccncc1 | 3.12 (≈ 12.8 µM) |  |  |  |  |
| O=C(N/N=C/c1ccc([N+](=O)[O-])cc1)c1ccncc1 [N'-(4-NITROBENZYLIDENE)ISONICOTINOHYDRAZIDE] | 1.25 (≈ 4.63 µM) |  |  |  |  |
| O=C(N/N=C/c1cccc([N+](=O)[O-])c1)c1ccncc1 | 5 (≈ 18.5 µM) |  |  |  |  |
| CCOc1ccccc1/C=N/NC(=O)c1ccncc1 | 1.25 (≈ 4.64 µM) |  |  |  |  |
| COc1ccccc1/C=N/NC(=O)c1ccncc1 | 0.31 (≈ 1.21 µM) | 98 | 100 | 100 | 100 |
| O=C(N/N=C/c1cccc(O)c1)c1ccncc1 | 1.25 (≈ 5.18 µM) |  |  |  |  |

Source: ChEMBL document CHEMBL1141661, “Synthesis and anti-mycobacterial activity of (E)-N'-(monosubstituted-benzylidene)isonicotinohydrazide derivatives” (Eur J Med Chem, 2008)
